Experimental data published in ChEMBL document CHEMBL1144552, “Synthesis and antitumor activities of a series of novel quinoxalinhydrazides” (Bioorg Med Chem, 2007).
Activity calls are given as the source filed them. The calls are words filed in the database; no cut-off is given here.

Legend:
MDA-MB-435 [1] = experiment: Cytotoxicity against human MDA-MB-435 cells after 72 hrs by MTT assay; type: cell-based; conditions: MDA-MB-435, 72 h
Procedure, shortened: (§1)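 Monolayer cultures in RPMI 1640 with 10% FBS and 2 mmol/L L-glutamine, 37 °C, 5% CO2, used in exponential growth and checked for mycoplasma by PCR. Cells were seeded in 96-well plates, allowed to attach, then exposed continuously to drug for 72 h. MTT (final 0.5 mg/mL) was added for 4 h at 37 °C, formazan dissolved in DMSO, absorbance read at 570 nm. Triplicate.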

HCT-116 [2] = experiment: Cytotoxicity against human HCT116 cells expressing p53 gene after 72 hrs by MTT assay; type: cell-based; conditions: HCT-116, 72 h; procedure, shortened: as §1
HCT-116 [3] = experiment: Cytotoxicity against p53 deficient human HCT116 cells after 72 hrs by MTT assay; type: cell-based; conditions: HCT-116, 72 h; procedure, shortened: as §1
HT-29 [4] = experiment: Cytotoxicity against human HT29 cells after 72 hrs by MTT assay; type: cell-based; conditions: HT-29, 72 h; procedure, shortened: as §1
LNCaP [5] = experiment: Cytotoxicity against human LNCap cells after 72 hrs by MTT assay; type: cell-based; procedure, shortened: as §1
MDA-MB-435 [6] = experiment: Inhibition of colony formation of human MDA-MB-435 cells at >=1 uM after 24 hrs; type: functional, cell-based
Procedure, shortened: (§2)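 Cells were plated at 100 cells/well in 6-well plates and allowed to attach. Serial dilutions were added the next day for 24 h exposure. Cells were then washed in PBS and grown in drug-free medium for 8–10 days until colonies formed. Colonies were fixed in 1% glutaraldehyde for 30 min, stained with 2% crystal violet for 30 min, imaged and counted. Means of at least three independent experiments.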

HCT-116 [7] = experiment: Inhibition of colony formation of p53 expressing human HCT116 cells at >=1 uM after 24 hrs; type: functional, cell-based; procedure, shortened: as §2
HCT-116 [8] = experiment: Inhibition of colony formation of p53 deficient human HCT116 cells at >=1 uM after 24 hrs; type: functional, cell-based; procedure, shortened: as §2
HT-29 [9] = experiment: Inhibition of colony formation of human HT29 cells at >=1 uM after 24 hrs; type: functional, cell-based; procedure, shortened: as §2
LNCaP [10] = experiment: Inhibition of colony formation of human LNCap cells at >=1 uM after 24 hrs; type: functional, cell-based; procedure, shortened: as §2

| Structure (SMILES) | IC50 (MDA-MB-435 [1]) [µM] | IC50 (HCT-116 [2]) [µM] | IC50 (HCT-116 [3]) [µM] | IC50 (HT-29 [4]) [µM] | IC50 (LNCaP [5]) [µM] | Activity (MDA-MB-435 [6]) | Activity (HCT-116 [7]) | Activity (HCT-116 [8]) | Activity (HT-29 [9]) | Activity (LNCaP [10]) |
| --- | --- | --- | --- | --- | --- | --- | --- | --- | --- | --- |
| O=C(NNc1nc2ccccc2n2cccc12)c1c[nH]c2ccccc12 | > 20 | > 20 | > 20 | > 20 |  |  |  |  |  |  |
| O=C(NNc1nc2cc(F)ccc2n2cccc12)c1ccccc1F | > 20 | > 20 | > 20 | > 20 |  |  |  |  |  |  |
| O=C(NNc1nc2ccccc2n2cccc12)c1cc2ccccc2[nH]1 | > 20 | > 20 | > 20 | > 20 |  |  |  |  |  |  |
| O=C(NNc1nc2cc(F)ccc2n2cccc12)c1cccnc1 | > 20 | > 20 | > 20 | > 20 |  |  |  |  |  |  |
| COc1ccccc1C(=O)NNc1nc2ccccc2n2cccc12 | > 20 | > 20 | > 20 | > 20 |  |  |  |  |  |  |
| O=C(NNc1nc2cc(F)ccc2n2cccc12)c1ccccn1 | > 20 | > 20 | > 20 | 17 | > 20 |  |  |  |  |  |
| O=C(NNc1nc2cc(F)ccc2n2cccc12)c1cnc2ccccc2n1 | 15 | 8 | 11 | 13 |  |  |  |  |  |  |
| NCCC(=O)NNc1nc2ccccc2n2cccc12 | > 20 | > 20 | > 20 | > 20 |  |  |  |  |  |  |
| O=C(NNc1nc2cc(F)ccc2n2cccc12)c1cnccn1 | 4 | 0.6 | 0.9 | 0.9 | 0.4 |  |  |  |  |  |
| O=C(NNc1nc2ccccc2n2cccc12)c1ccc2cc[nH]c2c1 | > 20 | > 20 | > 20 | > 20 |  |  |  |  |  |  |
| O=C(NNc1nc2cc(F)ccc2n2cccc12)c1cccs1 | > 20 | > 20 | > 20 | > 20 |  |  |  |  |  |  |
| O=C(NNc1nc2ccccc2n2cccc12)C1CSCN1 (centres undefined) | > 20 | 15 | 10 | 14 |  |  |  |  |  |  |
| O=C(NNc1nc2cccc(F)c2n2cccc12)c1cnccn1 | 3 | 0.4 | 0.3 | 0.3 | 0.4 | Active | Active | Active | Active | Active |
| O=C(NNc1nc2cc(F)ccc2n2cccc12)c1ccco1 | > 20 | > 20 | > 20 | > 20 |  |  |  |  |  |  |
